One may read the inhibition as the relative decrease from the control value, in per cent. A high value points to a strong effect. Broadly, the IC50 is the concentration at which inhibition is half-maximal. Lower therefore signals greater potency.

Structures are written as SMILES. Counter-ions that a name gives are not always drawn. Some results are limits rather than exact numbers.

The species named for the first assay is Bos taurus. In words: Inhibition of calf thymus topoisomerase 1-mediated relaxation of supercoiled pBR322 DNA at 20 uM after 30 mins by agarose gel electrophoresis.
Details: not given
Put shortly:
(§1)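 Compound at 20 or 100 μM, 37 °C for 30 min. Stopped with SDS/dye mix, run on 1% agarose in TBE for 10 h, stained with ethidium bromide (0.5 μg/mL).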
`Cc1ccsc1-c1cc(-c2ccoc2)cc(-c2ccsc2)n1` returned an inhibition of 0%.
Consider `Cc1ccsc1-c1cc(-c2ccco2)cc(-c2cccs2)n1`, for which the inhibition was found to be 12%.
With `Cc1ccc(-c2cc(-c3ccsc3)nc(-c3cccs3)c2)o1`, the inhibition worked out at 0%.
Consider `c1csc(-c2cc(-c3ccoc3)cc(-c3cccs3)n2)c1`, for which the inhibition amounted to 0%.
In turn, `CC[C@@]1(O)C(=O)OCc2c1cc1n(c2=O)Cc2cc3ccccc3nc2-1` [CAMPTOTHECIN] gave an inhibition of 41%.
With `c1csc(-c2cc(-c3ccoc3)cc(-c3ccsc3)n2)c1`, the inhibition was 0%.
On the same count and under the same terms, in the case of `Cc1ccc(-c2cc(-c3cccs3)nc(-c3cccs3)c2)o1` it was 0%.
Same read-out and setting: in the case of `Clc1ccc(-c2cc(-c3cccs3)nc(-c3cccs3)c2)o1` it was 12%; in that of `c1cc(-c2cc(-c3ccsc3)nc(-c3ccsc3)c2)co1`, 0%; in that of `Cc1ccc(-c2cc(-c3ccsc3)nc(-c3sccc3C)c2)o1`, 0%.

The species entered for the next assay is Bos taurus. Briefly: Inhibition of calf thymus topoisomerase 1-mediated relaxation of supercoiled pBR322 DNA at 100 uM after 30 mins by agarose gel electrophoresis.
Details: not given
The gist of the method:
as §1
`Cc1ccsc1-c1cc(-c2ccoc2)cc(-c2ccsc2)n1` displayed an inhibition of 13%.
Regarding `Cc1ccsc1-c1cc(-c2ccco2)cc(-c2cccs2)n1`, the inhibition worked out at 51%.
As to `Cc1ccc(-c2cc(-c3ccsc3)nc(-c3cccs3)c2)o1`, the inhibition turned out to be 0%.
`c1csc(-c2cc(-c3ccoc3)cc(-c3cccs3)n2)c1` came in with an inhibition of 0%.
Still for that read-out and setting: the figure for `CC[C@@]1(O)C(=O)OCc2c1cc1n(c2=O)Cc2cc3ccccc3nc2-1` [CAMPTOTHECIN] is 54%; for `c1csc(-c2cc(-c3ccoc3)cc(-c3ccsc3)n2)c1` it is 0%.
Same read-out and setting: in the case of `Cc1ccc(-c2cc(-c3cccs3)nc(-c3cccs3)c2)o1` it was 3%; in that of `Clc1ccc(-c2cc(-c3cccs3)nc(-c3cccs3)c2)o1`, 42%.
Still for that read-out and setting: the figure for `c1cc(-c2cc(-c3ccsc3)nc(-c3ccsc3)c2)co1` is 0%.
The compound `Cc1ccc(-c2cc(-c3ccsc3)nc(-c3sccc3C)c2)o1` displayed an inhibition of 0%.

The target in the next assay is DNA topoisomerase 2-alpha (Homo sapiens) (UniProt P11388). In words: Inhibition of human topoisomerase 2 alpha-mediated relaxation of supercoiled pBR322 DNA at 20 uM after 30 mins by agarose gel electrophoresis.
DNA topoisomerase 2-alpha (Homo sapiens), sequence (P11388 whole entry): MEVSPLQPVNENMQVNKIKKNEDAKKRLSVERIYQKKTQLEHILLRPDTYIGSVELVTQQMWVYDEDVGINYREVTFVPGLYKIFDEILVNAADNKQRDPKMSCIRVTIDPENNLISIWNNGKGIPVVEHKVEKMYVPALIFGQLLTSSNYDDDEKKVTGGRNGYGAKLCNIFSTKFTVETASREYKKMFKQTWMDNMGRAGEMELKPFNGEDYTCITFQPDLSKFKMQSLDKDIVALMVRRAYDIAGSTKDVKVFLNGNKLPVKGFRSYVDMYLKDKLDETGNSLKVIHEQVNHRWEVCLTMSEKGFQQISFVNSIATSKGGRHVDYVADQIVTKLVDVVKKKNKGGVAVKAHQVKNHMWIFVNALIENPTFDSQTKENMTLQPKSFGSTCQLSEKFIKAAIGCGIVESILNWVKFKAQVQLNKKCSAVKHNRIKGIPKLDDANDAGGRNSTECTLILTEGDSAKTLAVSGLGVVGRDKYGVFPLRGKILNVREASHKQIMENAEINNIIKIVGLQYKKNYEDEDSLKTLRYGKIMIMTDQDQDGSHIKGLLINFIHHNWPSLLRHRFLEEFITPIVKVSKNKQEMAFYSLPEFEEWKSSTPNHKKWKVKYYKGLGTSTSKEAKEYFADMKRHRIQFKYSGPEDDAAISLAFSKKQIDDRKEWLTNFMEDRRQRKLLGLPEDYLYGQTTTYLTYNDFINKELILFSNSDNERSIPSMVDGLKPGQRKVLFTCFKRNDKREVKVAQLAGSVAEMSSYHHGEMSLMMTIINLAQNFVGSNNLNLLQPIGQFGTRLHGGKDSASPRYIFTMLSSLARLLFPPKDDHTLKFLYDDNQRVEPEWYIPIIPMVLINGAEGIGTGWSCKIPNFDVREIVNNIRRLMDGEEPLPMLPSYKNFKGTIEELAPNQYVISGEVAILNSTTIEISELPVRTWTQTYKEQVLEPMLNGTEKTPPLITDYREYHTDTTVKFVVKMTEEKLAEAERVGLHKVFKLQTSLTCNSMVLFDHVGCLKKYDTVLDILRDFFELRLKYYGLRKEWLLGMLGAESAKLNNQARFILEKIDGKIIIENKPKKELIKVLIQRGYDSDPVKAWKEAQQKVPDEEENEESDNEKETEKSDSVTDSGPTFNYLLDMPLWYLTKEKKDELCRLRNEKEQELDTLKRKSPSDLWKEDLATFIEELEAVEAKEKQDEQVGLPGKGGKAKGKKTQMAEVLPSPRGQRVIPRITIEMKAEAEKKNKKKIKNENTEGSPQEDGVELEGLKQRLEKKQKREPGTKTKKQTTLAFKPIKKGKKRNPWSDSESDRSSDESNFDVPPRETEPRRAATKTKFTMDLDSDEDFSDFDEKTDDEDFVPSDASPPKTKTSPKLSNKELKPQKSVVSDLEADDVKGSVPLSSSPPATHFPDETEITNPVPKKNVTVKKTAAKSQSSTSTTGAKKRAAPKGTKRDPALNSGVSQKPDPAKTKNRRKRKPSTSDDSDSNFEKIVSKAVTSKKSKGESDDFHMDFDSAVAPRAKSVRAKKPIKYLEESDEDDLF
Details: not given
Put shortly:
(§2)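 Human topo II (0.3 U) with 0.2 μg pBR322 in 50 mM Tris–HCl pH 8.0, 120 mM KCl, 10 mM MgCl2, 0.5 mM ATP, 0.5 mM DTT and BSA. Compound at 20 or 100 μM, 37 °C for 30 min. Stopped with 0.77% SDS/77 mM EDTA, run on 1% agarose at 1.5 V/cm for 10 h in TBE, stained with ethidium bromide.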
Compound `Cc1ccsc1-c1cc(-c2ccoc2)cc(-c2ccsc2)n1` came in with an inhibition of 0%.
On the same count and under the same terms, the figure for `Cc1ccsc1-c1cc(-c2ccco2)cc(-c2cccs2)n1` is 9%; for `Cc1ccc(-c2cc(-c3ccsc3)nc(-c3cccs3)c2)o1` it is 0%; for `COc1cc([C@@H]2c3cc4c(cc3[C@@H](O[C@@H]3O[C@@H]5CO[C@@H](C)O[C@H]5[C@H](O)[C@H]3O)[C@H]3COC(=O)[C@H]23)OCO4)cc(OC)c1O` [ETOPOSIDE] it is 36%.
On the same count and under the same terms, in the case of `c1csc(-c2cc(-c3ccoc3)cc(-c3cccs3)n2)c1` it was 15%; in that of `c1csc(-c2cc(-c3ccoc3)cc(-c3ccsc3)n2)c1`, 1%.
The same measure, in the same setting: the figure for `Cc1ccc(-c2cc(-c3cccs3)nc(-c3cccs3)c2)o1` is 0%; for `Clc1ccc(-c2cc(-c3cccs3)nc(-c3cccs3)c2)o1` it is 0%; for `c1cc(-c2cc(-c3ccsc3)nc(-c3ccsc3)c2)co1` it is 4%.
Take `Cc1ccc(-c2cc(-c3ccsc3)nc(-c3sccc3C)c2)o1`: the inhibition is 0%.

A further assay shares this target. In words: Inhibition of human topoisomerase 2 alpha-mediated relaxation of supercoiled pBR322 DNA at 100 uM after 30 mins by agarose gel electrophoresis.
Details: not given
The gist of the method: as §2
As to `Cc1ccsc1-c1cc(-c2ccoc2)cc(-c2ccsc2)n1`, the inhibition came out at 0%.
As for `Cc1ccsc1-c1cc(-c2ccco2)cc(-c2cccs2)n1`, the inhibition was 28%.
The same measure, in the same setting: the figure for `Cc1ccc(-c2cc(-c3ccsc3)nc(-c3cccs3)c2)o1` is 2%.
Still for that read-out and setting: in the case of `COc1cc([C@@H]2c3cc4c(cc3[C@@H](O[C@@H]3O[C@@H]5CO[C@@H](C)O[C@H]5[C@H](O)[C@H]3O)[C@H]3COC(=O)[C@H]23)OCO4)cc(OC)c1O` [ETOPOSIDE] it was 73%; in that of `c1csc(-c2cc(-c3ccoc3)cc(-c3cccs3)n2)c1`, 70%.
On the same count and under the same terms, in the case of `c1csc(-c2cc(-c3ccoc3)cc(-c3ccsc3)n2)c1` it was 18%; in that of `Cc1ccc(-c2cc(-c3cccs3)nc(-c3cccs3)c2)o1`, 8%; in that of `Clc1ccc(-c2cc(-c3cccs3)nc(-c3cccs3)c2)o1`, 35%.
`c1cc(-c2cc(-c3ccsc3)nc(-c3ccsc3)c2)co1` showed an inhibition of 12%.
Still for that read-out and setting: in the case of `Cc1ccc(-c2cc(-c3ccsc3)nc(-c3sccc3C)c2)o1` it was 0%.

A further assay concerns DU-145. Briefly: Cytotoxicity against human DU145 cells after 3 days. Type of assay: functional, cell-based. The conditions noted are these: DU-145, 72 h. Put shortly: (§3)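 Cells seeded at 2–4 × 10⁴ per well and held overnight at 37 °C, 5% CO₂ in medium with 10% FBS. On day 1 the medium was replaced with medium holding graded compound concentrations. Absorbance read at 450 nm. IC50 from a four-parameter logistic fit of the 450 nm readings.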
In turn, `Cc1ccsc1-c1cc(-c2ccco2)cc(-c2cccs2)n1` had a concentration for half-maximal inhibition (IC50) of over 100 µM.
The same measure, in the same setting: in the case of `COc1cc([C@@H]2c3cc4c(cc3[C@@H](O[C@@H]3O[C@@H]5CO[C@@H](C)O[C@H]5[C@H](O)[C@H]3O)[C@H]3COC(=O)[C@H]23)OCO4)cc(OC)c1O` [ETOPOSIDE] it was 21.1 µM.
Same read-out and setting: the figure for `c1csc(-c2cc(-c3ccoc3)cc(-c3cccs3)n2)c1` is over 100 µM.
On the same count and under the same terms, in the case of `CC[C@@]1(O)C(=O)OCc2c1cc1n(c2=O)Cc2cc3ccccc3nc2-1` [CAMPTOTHECIN] it was 1.46 µM.
Consider `Clc1ccc(-c2cc(-c3cccs3)nc(-c3cccs3)c2)o1`, for which the IC50 is 88.1 µM.
On the same count and under the same terms, the figure for `COc1cccc2c1C(=O)c1c(O)c3c(c(O)c1C2=O)C[C@@](O)(C(=O)CO)C[C@@H]3O[C@H]1C[C@H](N)[C@H](O)[C@H](C)O1` [DOXORUBICIN HYDROCHLORIDE] is 1.3 µM.

For the next assay, the system named is MCF7. In words: Cytotoxicity against human MCF7 cells after 3 days. The following applies: MCF7, 72 h. Type of assay: functional, cell-based. Put shortly:
as §3
On to `Cc1ccsc1-c1cc(-c2ccco2)cc(-c2cccs2)n1`, for which the IC50 is over 100 µM.
The same measure, in the same setting: in the case of `COc1cc([C@@H]2c3cc4c(cc3[C@@H](O[C@@H]3O[C@@H]5CO[C@@H](C)O[C@H]5[C@H](O)[C@H]3O)[C@H]3COC(=O)[C@H]23)OCO4)cc(OC)c1O` [ETOPOSIDE] it was 18 µM.
On the same count and under the same terms, in the case of `c1csc(-c2cc(-c3ccoc3)cc(-c3cccs3)n2)c1` it was over 100 µM.
The compound `CC[C@@]1(O)C(=O)OCc2c1cc1n(c2=O)Cc2cc3ccccc3nc2-1` [CAMPTOTHECIN] came in with a half-maximal inhibitory concentration (IC50) of 7.42 µM.
In turn, `Clc1ccc(-c2cc(-c3cccs3)nc(-c3cccs3)c2)o1` gave an IC50 of over 100 µM.

A further assay concerns HCT-116. Briefly: Cytotoxicity against human HCT116 cells after 3 days. The conditions noted are these: HCT-116, 72 h. Type of assay: functional, cell-based. Put shortly: as §3
`Cc1ccsc1-c1cc(-c2ccco2)cc(-c2cccs2)n1` yielded a half-inhibitory concentration (IC50) of 56.4 µM.
For `COc1cc([C@@H]2c3cc4c(cc3[C@@H](O[C@@H]3O[C@@H]5CO[C@@H](C)O[C@H]5[C@H](O)[C@H]3O)[C@H]3COC(=O)[C@H]23)OCO4)cc(OC)c1O` [ETOPOSIDE], the IC50 is 17.9 µM.
`c1csc(-c2cc(-c3ccoc3)cc(-c3cccs3)n2)c1`: the IC50 is 50.6 µM.
The compound `CC[C@@]1(O)C(=O)OCc2c1cc1n(c2=O)Cc2cc3ccccc3nc2-1` [CAMPTOTHECIN] showed a half-inhibitory concentration (IC50) of 2.77 µM.
On the same count and under the same terms, in the case of `Clc1ccc(-c2cc(-c3cccs3)nc(-c3cccs3)c2)o1` it was 95.5 µM.

The test system of the next assay is MDA-MB-231. Briefly: Cytotoxicity against human MDA-MB-231 cells after 3 days. The assay is classed as functional, cell-based. The conditions noted are these: MDA-MB-231, 72 h. Put shortly: as §3
Compound `Cc1ccsc1-c1cc(-c2ccco2)cc(-c2cccs2)n1` gave an IC50 of 59.6 µM.
In turn, `COc1cc([C@@H]2c3cc4c(cc3[C@@H](O[C@@H]3O[C@@H]5CO[C@@H](C)O[C@H]5[C@H](O)[C@H]3O)[C@H]3COC(=O)[C@H]23)OCO4)cc(OC)c1O` [ETOPOSIDE] had an IC50 of 16.9 µM.
`c1csc(-c2cc(-c3ccoc3)cc(-c3cccs3)n2)c1`: inhibition was half-maximal at 23.6 µM (IC50).
Still for that read-out and setting: the figure for `CC[C@@]1(O)C(=O)OCc2c1cc1n(c2=O)Cc2cc3ccccc3nc2-1` [CAMPTOTHECIN] is 1.1 µM; for `Clc1ccc(-c2cc(-c3cccs3)nc(-c3cccs3)c2)o1` it is 54.8 µM; for `COc1cccc2c1C(=O)c1c(O)c3c(c(O)c1C2=O)C[C@@](O)(C(=O)CO)C[C@@H]3O[C@H]1C[C@H](N)[C@H](O)[C@H](C)O1` [DOXORUBICIN HYDROCHLORIDE] it is 1.16 µM.

Another assay relates to HeLa. In words: Cytotoxicity against human HeLa cells after 3 days. The assay is classed as functional, cell-based. The following applies: 72 h. The gist of the method:
as §3
Turning to `Cc1ccsc1-c1cc(-c2ccco2)cc(-c2cccs2)n1`, 17.9 µM corresponded to half-maximal inhibition (IC50).
The compound `COc1cc([C@@H]2c3cc4c(cc3[C@@H](O[C@@H]3O[C@@H]5CO[C@@H](C)O[C@H]5[C@H](O)[C@H]3O)[C@H]3COC(=O)[C@H]23)OCO4)cc(OC)c1O` [ETOPOSIDE] yielded a 50% inhibitory concentration (IC50) of 8.43 µM.
Take `c1csc(-c2cc(-c3ccoc3)cc(-c3cccs3)n2)c1`: the IC50 turned out to be 8.62 µM.
`CC[C@@]1(O)C(=O)OCc2c1cc1n(c2=O)Cc2cc3ccccc3nc2-1` [CAMPTOTHECIN] displayed an IC50 of 1.85 µM.
On the same count and under the same terms, the figure for `Clc1ccc(-c2cc(-c3cccs3)nc(-c3cccs3)c2)o1` is 55.2 µM; for `COc1cccc2c1C(=O)c1c(O)c3c(c(O)c1C2=O)C[C@@](O)(C(=O)CO)C[C@@H]3O[C@H]1C[C@H](N)[C@H](O)[C@H](C)O1` [DOXORUBICIN HYDROCHLORIDE] it is 1.6 µM.

The values are drawn from ChEMBL document CHEMBL1153176, “2,6-Dithienyl-4-furyl pyridines: Synthesis, topoisomerase I and II inhibition, cytotoxicity, structure-activity relationship, and docking study” (Bioorg Med Chem Lett, 2010).
